Measured values reported in ChEMBL document CHEMBL5137045, “Discovery of 2-(furan-2-ylmethylene)hydrazine-1-carbothioamide derivatives as novel inhibitors of SARS-CoV-2 main protease” (Eur J Med Chem, 2022).
The source made the active and inactive calls. The calls are words filed in the database; no cut-off is given here.

Assays:
[1] = target: T1, Replicase polyprotein 1ab (Severe acute respiratory syndrome coronavirus 2, UniProt P0DTD1); experiment: Inhibition of SARS CoV-2 main protease using DABCYL-KTSAVLQSGFRKM-E(EDANS)-NH2 as substrate preincubated for 30 mins followed by substrate addition and measured after 20 mins
[2] = target: Replicase polyprotein 1ab (Severe acute respiratory syndrome coronavirus 2) (UniProt P0DTD1); experiment: Inhibition of SARS CoV-2 main protease at 50 uM using DABCYL-KTSAVLQSGFRKM-E(EDANS)-NH2 as substrate preincubated for 30 mins followed by substrate addition and measured after 20 mins relative to control; settings: time 50.0 min
How it was run: (§1)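 FRET protease assay in 40 mM PBS, 100 mM NaCl, 1 mM EDTA, 0.1% Triton, pH 7.3. M^pro (0.5 μM) was preincubated with inhibitor 30 min at room temperature, then 20 μM substrate was added. Cleavage fluorescence (ex 360/em 460 nm) was read for 20 min. This covers preliminary screening and IC50; IC50 from Hill1 fit.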

[3] = target: T1, Replicase polyprotein 1ab; experiment: Binding affinity to SARS-CoV-2 main protease assessed as dissociation constant by SPR analysis
How it was run: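 SPR with M^pro immobilised and an empty first flow channel as reference. Compounds were injected for 60 s at 0.2–100 μM for binding (50 μM for screening). Dissociation was followed for 100–200 s at 30 μL/min. […] K_D came from a 1:1 kinetic binding fit.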

[4] = target: T1, Replicase polyprotein 1ab; experiment: Inhibition of SARS CoV-2 main protease using DABCYL-KTSAVLQSGFRKM-E(EDANS)-NH2 as substrate preincubated for 5 mins followed by substrate addition
How it was run: (§2)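 Time-dependence: M^pro was preincubated with various inhibitor concentrations for different times at room temperature before fluorogenic substrate addition. Activity was read as in the standard FRET assay.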

MDCK = experiment: Cytotoxicity against MDCK cells assessed as reduction in cell viability incubated for 48 hrs by MTT assay; assay type: toxicity, cell-based, Canis lupus familiaris; settings: dog
How it was run: (§3)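 MTT viability assay. Vero cells were kept in MEM and MDCK cells in DMEM, each with 10% FBS and 100 U/mL penicillin/streptomycin, humidified, 5% CO2. Cells were seeded, incubated 18 h, then given compound; vehicle served as blank.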

Procathepsin L = Procathepsin L (Homo sapiens, UniProt P07711); experiment: Inhibition of human Cathepsin L using Ac-FR-AFC as fluorescent substrate preincubated for 15 mins followed by substrate addition and measured after 30 mins by fluorescent microplate reader analysis
[5] = target: T1, Replicase polyprotein 1ab; experiment: Inhibition of SARS CoV-2 main protease using DABCYL-KTSAVLQSGFRKM-E(EDANS)-NH2 as substrate preincubated for 180 mins followed by substrate addition; how it was run: as §2
[6] = target: T1, Replicase polyprotein 1ab; experiment: Inhibition of SARS CoV-2 main protease using DABCYL-KTSAVLQSGFRKM-E(EDANS)-NH2 as substrate preincubated for 30 mins followed by substrate addition; how it was run: as §1
Vero = experiment: (§4) Cytotoxicity against African green monkey Vero cells assessed as reduction in cell viability measured after 48 hrs by MTT assay; assay type: toxicity, cell-based; settings: chlorocebus sabaeus, vero, 48 h; how it was run: as §3
[7] = target: Replicase polyprotein 1ab (Severe acute respiratory syndrome coronavirus 2) (UniProt P0DTD1); experiment: Covalent binding affinity to SARS CoV-2 main protease at 15 uM incubated for 3 hrs by Quadrupole-TOF LC-MS/MS analysis
How it was run: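 Protease (2 μM) was co-incubated with 15 μM inhibitor on ice for 3 h. The complex was run on Q-TOF LC-MS/MS, and raw mass signal was deconvoluted to give total protein mass.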

[8] = target: Replicase polyprotein 1ab (Severe acute respiratory syndrome coronavirus 2) (UniProt P0DTD1); experiment: Reversible inhibition of SARS CoV-2 main protease at 100 uM incubated for 180 mins by ultrafiltration assay
How it was run: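 Reversibility: 10 μM M^pro was incubated with 100 μM inhibitor for 180 min and split into four portions, each ultrafiltered a different number of times. Each round added an equal volume of assay buffer, 5 min, 4 °C, 12,000 rpm. Retained protease was diluted to 0.5 μM and assayed for activity; three replicates averaged.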

[9] = target: Replicase polyprotein 1ab (Severe acute respiratory syndrome coronavirus 2) (UniProt P0DTD1); experiment: Non-competitive inhibition of SARS CoV-2 main protease using DABCYL-KTSAVLQSGFRKM-E(EDANS)-NH2 as substrate at varying concentrations preincubated for 3 hrs followed by substrate addition by Lineweaver-burk plot analysis
How it was run: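 Kinetics: 0.5 μM M^pro was preincubated 3 h with DMSO or inhibitor, then varying fluorogenic substrate concentrations started the reaction. Three replicates, curve-fitted.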

[10] = as §4; assay type: toxicity, cell-based; settings: chlorocebus sabaeus, Vero cells; how it was run: as §3

Procathepsin L, sequence (P07711 whole entry): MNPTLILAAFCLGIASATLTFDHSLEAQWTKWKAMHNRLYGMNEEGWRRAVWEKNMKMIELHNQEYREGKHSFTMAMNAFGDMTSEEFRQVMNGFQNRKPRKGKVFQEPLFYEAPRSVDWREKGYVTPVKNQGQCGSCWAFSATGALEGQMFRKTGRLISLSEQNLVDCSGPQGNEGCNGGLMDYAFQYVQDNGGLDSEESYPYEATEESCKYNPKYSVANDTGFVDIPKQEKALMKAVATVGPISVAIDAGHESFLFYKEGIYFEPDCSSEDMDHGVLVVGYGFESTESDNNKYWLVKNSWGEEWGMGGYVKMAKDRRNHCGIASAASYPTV

Row | SMILES | IC50 [1] [µM] | inhibition [2] [%] | also measured
1 | NC(=S)N/N=C/c1ccc(-c2ccc(C(=O)O)c(Cl)c2)o1 | 32.5 | 89 | –
2 | COc1ccc(-c2ccc(/C=N/NC(N)=S)o2)cc1OC | 5.81 | 102 | –
3 | NC(=S)N/N=C/c1ccc(-c2ccccc2)o1 | 4.05 | 100 | –
4 | NC(=S)N/N=C/c1ccc(-c2ccc(Cl)c(C(=O)O)c2)o1 | 25.4 | 93.6 | –
5 | N#Cc1cc(-c2ccc(/C=N/NC(N)=S)o2)ccc1O | 4.14 | 107 | –
6 | NC(=S)N/N=C/c1ccc(-c2ccc(O)c(C(=O)O)c2)o1 | 9.09 | 115 | –
7 | NC(=S)N/N=C/c1ccc(-c2cnc3ccccc3c2)o1 | 10.3 | 88.9 | –
8 | NC(=S)N/N=C/c1ccc(-c2cccc(C(=O)O)c2Cl)o1 | 40.6 | 84.4 | –
9 | NC(=S)N/N=C/c1ccc(-c2cccc(C(=O)O)c2)o1 | 10.9 | 85.1 | –
10 | NC(=S)N/N=C/c1ccc(-c2ccc(C(=O)O)cc2)o1 | 17.5 | 89.4 | –
11 | NC(=S)N/N=C/c1ccc(-c2ccc3cccnc3c2)o1 | 10.4 | 92.3 | –
12 | Cc1cc([N+](=O)[O-])c(-c2ccc(/C=N/NC(=O)c3nonc3N)o2)cc1Cl | 25 | 70.9 | –
13 | Nc1nonc1-c1nc2ccccc2n1CC(=O)N/N=C/c1ccc(-c2cccc(C(=O)O)c2)o1 | 21.3 | 65 | Kd [3]: 27.7 µM
14 | NC(=S)N/N=C/c1ccc(-c2ccc(C(=O)O)c(O)c2)o1 | 1.57 | 102 | IC50 [4]: 42.8 µM; CC50 (MDCK): > 100 µM; IC50 (Procathepsin L): 16.3 µM; IC50 [5]: 0.85 µM; IC50 [6]: 6.18 µM; CC50 (Vero): > 100 µM; Activity [7]: Active; inhibition [8]: Active; inhibition [9]: Active
15 | NC(=S)N/N=C/c1ccc(-c2ccc(F)nc2)o1 | 8.76 | 97.4 | –
16 | NC(=S)N/N=C/c1ccc(-c2ccc(C(=O)O)cc2F)o1 | 8.14 | 101 | –
17 | NC(=S)N/N=C/c1ccc(-c2cccc([N+](=O)[O-])c2)o1 | 8.08 | 81.6 | –
18 | NC(=S)N/N=C/c1ccc(-c2ccc(S(N)(=O)=O)cc2)o1 | 5.39 | 98.5 | –
19 | Cc1cc(-c2ccc(/C=N/NC(=O)Cn3nnnc3N)o2)c([N+](=O)[O-])cc1C | 17.5 | 86 | –
20 | Cc1cc(C(=O)O)ccc1-c1ccc(/C=N/NC(N)=S)o1 | 4.69 | 98.5 | –
21 | NC(=S)N/N=C/c1ccc(-c2ccncc2)o1 | 7.09 | 95.4 | –
22 | NC(=O)c1ccc(-c2ccc(/C=N/NC(N)=S)o2)cc1 | 4 | 94.2 | –

Row | SMILES | IC50 [1] [µM] | inhibition [2] [%] | also measured
23 | NC(=S)N/N=C/c1ccc(-c2cc(C(=O)O)ccc2Cl)o1 | 10 | 97.2 | –
24 | NC(=S)N/N=C/c1cc(-c2ccc(C(=O)O)cc2)co1 | 24.6 | 90.9 | –
25 | Cc1c(NC(=S)N/N=C/c2ccc(-c3ccc([N+](=O)[O-])cc3)o2)c(=O)n(-c2ccccc2)n1C | 10.8 | 95 | –
26 | N#C/C(=C\c1ccc(-c2cccc(C(=O)O)c2)o1)c1nc2ccccc2[nH]1 | – | < 20 | –
27 | NC(=S)N/N=C/c1ccc(-c2ccc(C(=O)O)cc2)s1 | 5.78 | 95.1 | –
28 | CNC(=S)N/N=C/c1ccc(-c2cccc(C(=O)O)c2)o1 | – | 22.2 | –
29 | NC(=S)N/N=C/c1ccc(Cc2ccccc2)o1 | 1.55 | 100 | CC50 (MDCK): > 100 µM; IC50 (Procathepsin L): 8.09 µM; CC50 at 48 h [10]: 100 µM
30 | NC(=S)N/N=C/c1cccc(-c2ccc(C(=O)O)cc2)c1 | 5.44 | 99.2 | –
31 | NC(=S)N/N=C/c1ccc(-c2ccc([N+](=O)[O-])cc2)o1 | 9.69 | 81.1 | –
32 | COCc1c(Br)c(C)nc(OCC(=O)N/N=C/c2ccc(-c3cccc(C(=O)O)c3)o2)c1C#N | – | 32.9 | –
33 | O=C(CSc1nnnn1-c1ccccc1)N/N=C/c1ccc(-c2ccccc2C(=O)O)o1 | – | 45.3 | –
34 | CC1=NN(c2ccc(C)c(Cl)c2)C(=O)/C1=C\c1ccc(-c2ccc(C(=O)O)cc2)o1 | – | < 20 | –
35 | O=C(O)c1ccc(-c2ccc(/C=N/NC(=S)NC3CCCCC3)o2)cc1 | – | 37.3 | –
36 | O=[N+]([O-])c1cccc(-c2ccc(/C=N/NC(=S)NC3CCS(=O)(=O)C3)o2)c1 (stereo not given) | – | 30.2 | –
37 | NC(=S)N/N=C/c1ccc(-c2ccc3ccccc3c2)o1 | – | 54.1 | –
38 | COc1cccc(C(=O)NCC(=O)N/N=C/c2ccc([N+](=O)[O-])o2)c1 | – | < 20 | –
39 | Nc1nonc1-c1cc2ccccc2n1CC(=O)N/N=C/c1ccc(-c2cccc(C(=O)O)c2)o1 | – | < 20 | –
40 | Nc1nonc1-c1nc2ccccc2n1CC(=O)N/N=C/c1ccc(-c2ccc([N+](=O)[O-])cc2)o1 | – | 30.1 | –
41 | O=C(O)c1cc(-c2ccc(/C=N/Nc3nc4nonc4nc3Nc3ccc(Br)cc3)o2)ccc1O | – | 45.9 | –
42 | NC(=S)N/N=C/c1ccc(-c2ccc(Cl)c(Cl)c2)o1 | – | 49.8 | –
43 | Nc1nonc1-c1nc2ccccc2n1CC(=O)N/N=C/c1ccc(-c2ccccc2C(=O)O)o1 | – | 41.7 | –
